# This excerpt belongs to a sample that is enriched for hits.
# T cruzi intra: inhibitors of intracellular Trypanosoma cruzi, primary screen, cell-based, plate reader, single point, set 2; 4.9% of 22,000 active; intracellular Trypanosoma cruzi in host cells; activity score (inhibition), % at 5.01 µM; in the data active = activity score above about 55%; inconclusive = no clear call, values can overlap the other calls;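 note: parasites and compound incubated about four days before reading; 0% = median of neutral control wells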
# A1 apoptosis 2: A1 inhibitors via caspase activation, primary screen, cell-based, luminescence, HTS, two replicates; MEF A1-2A-BIM cells, caspase-Glo luminescence, 3 h; percent of clofoctol response, DMSO zero; caspase activation, % (test concentration not listed); 24,000 tested, under 10 active; in the data active = caspase activation above about 5.9%; inconclusive = no clear call, values can overlap the other calls; inactive = below about 2.2%
#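 system = A1-2A-BIM-expressing MEF cells | quantity = 2500 MEF cells/well | dosing = 50 nL compound per well, pinned | schedule = overnight cell settling, then 3 h compound exposure, 37 °C | signal = luminescence from DEVD-luciferin Caspase-Glo reagent, 1:1 in 50 mM HEPES, 1 h RT | read-out = Caspase-3/7 activation, seen as rise in luminescence signal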
# INS-1E rescue: protection of INS-1E cells from cytokine death, primary screen, ATP luminescence, single point; protection from cytokine-induced ATP loss, % at 10 µM; INS-1E cytokine-induced death, 48 h; normalised: neutral wells 0, positive control 100; 0.1% of 20,000 active;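 active = mean replicate protection from cytokine-induced ATP loss at least 50% and at least 75% of replicates each reaching 50%; inconclusive = meets only one of the two criteria, mean or replicate share; inactive = fails both the mean and replicate share criteria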
#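 assay system = INS-1E rat insulinoma cells | amount = 8000 cells per well | medium = phenol-red-free RPMI with 5% fetal bovine serum | doses = one compound concentration, pin transfer | timing = 48 h cytokine plus compound treatment, 10 min reagent incubation | also added = IL-1β, TNF-α and IFN-γ cytokine mix | signal = CellTiter-Glo luminescence measuring cellular ATP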
# * marks the source's active call; other numbers are inactive results; ? = inconclusive; . = no result shown.
SMILES,T cruzi intra,A1 apoptosis 2,INS-1E rescue
CC1(C)COC(CCC/C=N/NC(=O)c2ccccc2O)OC1,-10,1,-11
C[C@H](CO)N1C[C@H](C)[C@H](CN(C)Cc2ccc(Cl)c(Cl)c2)Oc2ccc(NC(=O)Cc3cn(C)c4ccccc34)cc2CC1=O,54,0,-24
C[C@@H]1CN([C@@H](C)CO)C(=O)c2cc(NS(=O)(=O)c3ccc(Cl)cc3)ccc2O[C@@H](C)CCCCO[C@@H]1CN(C)Cc1ccc(C(F)(F)F)cc1,.,1,.
Cc1ccc(S(=O)(=O)Nc2ccc3c(c2)CC(=O)N([C@@H](C)CO)C[C@@H](C)[C@@H](CN(C)S(=O)(=O)c2ccc(Cl)cc2)O3)cc1,62*,0,1
COc1ccc(/C=N/NC(=O)CCCCCC(=O)Nc2ccccc2O)cc1OC,-3,.,11
C[C@H](CO)N1C[C@H](C)[C@@H](CN(C)Cc2ccc(-c3ccccc3)cc2)Oc2c(NC(=O)CCCCCC(=O)Nc3ccccc3N)cccc2C1=O,75*,1,-4
O=C(N/N=C/c1ccc(-n2ccnc2)cc1)c1ccccc1O,6,.,-34
O=C(N/N=C/c1ccc2ccccc2c1O)c1ccccn1,61*,-4,-107
O=C(CCCCCCC(=O)N/N=C/C1=CCCCC1)NO,.,0,.
CC(C)NC(=O)Nc1ccc2c(c1)CC(=O)N([C@@H](C)CO)C[C@@H](C)[C@@H](CN(C)Cc1ccc(C(=O)Nc3ccccc3N)cc1)O2,40,.,-23
Cc1noc(C)c1NC(=O)N(C)C[C@@H]1Oc2ccc(NC(=O)C3CCCCC3)cc2C(=O)N([C@H](C)CO)C[C@H]1C,0,.,4
C[C@H]1CN([C@@H](C)CO)C(=O)c2cccc(NC(=O)Nc3ccccc3)c2O[C@@H]1CN(C)Cc1ccc(Cl)c(Cl)c1,9,-1,-13
O=C(CCCCCCC(=O)N/N=C/c1ccoc1)NO,.,1,.
C[C@@H]1CCCCO[C@@H](CN(C)S(=O)(=O)c2ccc(Cl)cc2)[C@H](C)CN([C@@H](C)CO)C(=O)c2cc(NS(C)(=O)=O)ccc2O1,.,1,.
C=C(C)[C@@H]1CC=C(/C=N/NC(=O)c2ccccn2)CC1,-11,.,-22
C[C@@H]1CCCCO[C@@H](CN(C)Cc2ccc(Cl)c(Cl)c2)[C@@H](C)CN([C@H](C)CO)C(=O)c2cc(NS(=O)(=O)c3ccc(Cl)cc3)ccc2O1,72*,-2,-13
C[C@H]1CN([C@@H](C)CO)C(=O)c2cccc(NC(=O)c3nc4ccccc4s3)c2O[C@H]1CN(C)S(=O)(=O)c1ccc(F)cc1,74*,.,-31
C[C@@H]1CN([C@@H](C)CO)C(=O)Cc2cc(NC(=O)Nc3cccc4ccccc34)ccc2O[C@@H]1CN(C)Cc1ccc(Cl)c(Cl)c1,65*,.,-62
C[C@@H]1CN([C@@H](C)CO)C(=O)c2cccc(NC(=O)Nc3ccccc3)c2O[C@@H]1CN(C)Cc1ccc(Oc2ccccc2)cc1,-16,.,-44
C[C@H](CO)N1C[C@H](C)[C@H](CN(C)Cc2ccc(Oc3ccccc3)cc2)Oc2ccc(NC(=O)Cc3ccccc3)cc2CC1=O,54,1,-41
CC1(C)COC(CCC/C=N/NC(=O)CCCCCC(=O)O)OC1,-30,.,9
C[C@H](CO)N1C[C@H](C)[C@H](CN(C)C(=O)Nc2cccc3ccccc23)Oc2c(NC(=O)Nc3ccc(C(F)(F)F)cc3)cccc2C1=O,66*,.,-14
NC(=O)COc1ccc(/C=N/NC(=O)CCCCCCC(=O)Nc2ccccc2O)cc1,-10,-1,-2
C[C@@H]1CN([C@@H](C)CO)C(=O)c2cc(NS(=O)(=O)c3ccc(Cl)cc3)ccc2O[C@H]1CN(C)Cc1ccc(Cl)c(Cl)c1,58*,1,-8
C[C@H](CO)N1C[C@H](C)[C@H](CN(C)S(=O)(=O)c2cccc(F)c2)Oc2ncc(-c3cc4ccccc4o3)cc2C1=O,64*,-1,-22
SMILES,T cruzi intra,A1 apoptosis 2,INS-1E rescue
C[C@@H]1CN([C@@H](C)CO)C(=O)c2cccc(NC(=O)Nc3ccc(F)cc3)c2O[C@@H]1CN(C)Cc1ccc(Cl)c(Cl)c1,21,-2,-71
C[C@@H]1CN([C@H](C)CO)C(=O)c2cccc(NC(=O)c3ccncc3)c2O[C@@H]1CN(C)C(=O)Nc1ccccc1,-22,1,1
C[C@@H]1CCCCO[C@@H](CN(C)CC2CCCCC2)[C@@H](C)CN([C@H](C)CO)C(=O)c2cc(NS(=O)(=O)c3ccc(Cl)cc3)ccc2O1,62*,-1,-22
COc1ccc(S(=O)(=O)Nc2ccc3c(c2)CC(=O)N([C@@H](C)CO)C[C@@H](C)[C@@H](CN(C)Cc2ccc(-c4ccccc4)cc2)O3)cc1,64*,0,-32
C[C@]12CCC3C4(C=CC5(C=C4C(=O)c4cc6ccccc6s4)C[C@@H](O)CC[C@]35C)C1CC[C@@]2(O)CN1CCC(n2c(=O)[nH]c3ccccc32)CC1 (some centres undefined),.,-1,.
Cc1cccc(CN(C)C[C@@H]2Oc3ncc(-c4cccc(F)c4)cc3C(=O)N([C@H](C)CO)C[C@@H]2C)c1,40,2,.
Cc1ccc(S(=O)(=O)N(C)C[C@@H]2Oc3ncc(C#Cc4ccc(F)cc4)cc3C(=O)N([C@H](C)CO)C[C@@H]2C)cc1,59*,.,.
COC(=O)CCCCCCC(=O)N/N=C/c1coc2ccccc2c1=O,-4,1,11
COc1ccc(S(=O)(=O)Nc2ccc3c(c2)CC(=O)N([C@@H](C)CO)C[C@H](C)[C@@H](CN(C)Cc2ccc(C(=O)Nc4ccccc4N)cc2)O3)cc1,58*,0,2
COc1ccc(/C=N/NC(=O)CCCCCCC(=O)Nc2ccccc2O)cc1OC,5,-1,1
O=C(NO)c1cccc(C(=O)N/N=C/Cc2ccccc2)c1,-11,-1,-4
C[C@@H]1CCCCO[C@@H](CN(C)Cc2ccc(C(F)(F)F)cc2)[C@@H](C)CN([C@H](C)CO)C(=O)c2cc(NC(=O)Cc3ccccc3)ccc2O1,63*,.,-15
C[C@@H]1CN([C@@H](C)CO)C(=O)c2cccc(NC(=O)c3ccncc3)c2O[C@@H]1CN(C)CC1CCCCC1,-3,.,-4
COc1ccc(CN(C)C[C@H]2Oc3ccc(NC(=O)Nc4cccc5ccccc45)cc3CC(=O)N([C@@H](C)CO)C[C@@H]2C)cc1,.,-1,.
COc1ccc(/C=N/NC(=O)c2ccccc2O)cc1,-18,-3,-29
C[C@H]1CN([C@@H](C)CO)C(=O)c2cccc(NC(=O)c3ccncc3)c2O[C@H]1CN(C)C(=O)Nc1cccc2ccccc12,75*,0,1
C[C@H](CO)N1C[C@H](C)[C@@H](CN(C)Cc2ccc(C(=O)Nc3ccccc3N)cc2)Oc2c(NC(=O)c3cnccn3)cccc2C1=O,75*,0,-5

# Screening results from PubChem BioAssay.
